HCT116 bCat-KO: beta-catenin-lacking colon tumor cell growth suppression; viability, % at 10 µM; HCT116 beta-catenin knockout viability, CellTiter-Glo, 60 h; stronger effect = lower value; 140,000 tested, 1.5% active;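 active = viability at or under a set limit, the compound median less 4 SD, cut at about 6% in these data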;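 note: 0% = Hyamine 1622 control at 20 µM and 100% = untreated cell control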
Fibroblast inh: blocks proliferation of human lung fibroblasts; LL 47 human lung fibroblast viability, ATP luminescence; stronger effect = lower value; viability, % at 10 µM; AID 719; 85,000 tested, 1.1% active;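 active = viability at or below 50% in the single dose screen; inactive = viability above 50%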;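 note: compound exposure lasted 72 h before the ATP readout; 100% = median luminescence of untreated cell-only wells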
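Test system: LL 47 human lung fibroblasts / Incubation: 72 h compound exposure at 37 °C after overnight plating / Technique: luminescent ATP detection, CellTiter-Glo / Compound dosing: 0.1% DMSO in all compound wells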
HCT116 PTEN-null: PTEN-deleted cell growth suppression; 140,000 tested, 1.2% active; HCT116 PTEN-null viability, CellTiter-Glo, 60 h; stronger effect = lower value; AID 827; viability, % at 10 µM;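 active = viability at or below a set limit, 4 SD under the median of all tested compounds, cut at about 3.7% in these data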;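 note: PTEN knockout HCT116 line with beta catenin targeted HCT116 as companion control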
H69AR growth 86K: blocks growth of human H69AR lung tumor cells; H69AR lung tumor viability, ATP luminescence, 72 h; stronger effect = lower value; viability, % at 10 µM; 85,000 tested, 6% active; AID 598;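 active = viability at or below 40%; inactive = viability above 40%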;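 note: multidrug resistant small cell line overexpressing MRP-1 efflux transporter; 100% = mean luminescence of untreated control wells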
HUVEC inhibit: human endothelial cell proliferation inhibition; HUVEC proliferation, CellTiter-Glo luminescence, 72 h; stronger effect = lower value; viability, % at 10 µM (by protocol); 86,000 tested, 1.1% active;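 active = viability at or below 30%; inactive = viability above 30%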;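 note: 100% = median luminescence of DMSO-only cell control wells on each plate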
* marks the source's active call; other numbers are inactive results; x = not tested or not shown. The sample as a whole holds a higher share of hits than the screen did.

SMILES	HCT116 bCat-KO	Fibroblast inh	HCT116 PTEN-null	H69AR growth 86K	HUVEC inhibit
Cc1cc(C)n(-c2nc(Nc3ccccc3)nc(-n3nc(C)cc3C)n2)n1	92	99	97	97	90
Cc1ccc2c(c1)c1ncnc(N3CCC4(CC3)OCCO4)c1n2C	80	90	72	29*	75
COc1ccc(Nc2nc(N)nc(CN3CCC(Cc4ccccc4)CC3)n2)cc1	27	65	27	102	36
CCOc1cc(CNC2CCCC2)cc(Cl)c1OCc1ccccc1	1.6*	x	1.8*	x	x
O=C(NCc1ccccn1)[C@H]1C[C@@H]1[C@H](NP(=O)(c1ccccc1)c1ccccc1)c1ccccc1	0.8*	x	0.6*	x	x
CCOC(=O)C1=C(CN2CCCCC2)NC(=O)NC1c1cc(C)ccc1C (configuration not stated)	89	103	92	74	109
CCOC(=O)/C(=N\Nc1ccc(Cl)cc1)c1csc(Nc2ccccc2)n1	14	x	22	x	x
CCOc1ccccc1C(=O)Nc1ccc(-c2nnc(-c3ccc(C)cc3)o2)cc1	x	101	x	99	102
Cc1ccc(C)c(OC(=O)c2cncc(Br)c2)c1	102	x	91	x	x
NS(=O)(=O)c1ccc(CCNC(=O)Nc2ccc(Cl)c(Cl)c2)cc1	72	109	66	19*	68
C[C@]12CC[C@@H]3c4ccc(O)cc4CC[C@H]3[C@@H]1CC[C@@H]2O	68	88	70	27*	35
Cn1c(-c2sc3cc(C(F)(F)F)cnc3c2-c2cccnc2)n[nH]c1=S	86	100	89	32*	105
Cc1cc(C)c2ccc(C(=O)O)nc2c1O	69	93	83	38*	83
CCc1c(C)c(C#N)c2nc3ccccc3n2c1Cl	4.0*	x	2.2*	x	x
O=C(CSc1nnc(-c2ccc(F)cc2)c2ccccc12)Nc1ccccc1	80	x	75	x	x
CN(C)c1ccc(/C=[N+](\[O-])C(C)(C)/C=N/O)cc1	89	x	95	30*	97
COC(=O)c1ccccc1NC(=O)c1ccc(-c2ccccc2F)o1	86	68	76	13*	36
CCOC(=O)c1sc(NC(=O)CSc2nc3c(c(=O)n2-c2ccc(C)cc2)SCC3)c(C(=O)OCC)c1C	60	x	52	x	x
CCCCC(=O)NC(=S)Nc1cccc(NC(=O)c2ccco2)c1	88	x	81	x	x
Cc1ccccc1-c1nc2sc3c(c2c(=O)n1N)CCCC3	86	89	88	44	93
O=C(NCc1cccs1)C1CCN(c2ccc(S(=O)(=O)N3CCOCC3)cc2Cl)CC1	12	59	10	18*	54
CCCCSc1nc(NCc2ccco2)c2c3c(sc2n1)COC(C)(C)C3	80	98	65	44	93
COc1ccc(-c2cc(C(F)F)n3ncc(C(=O)N4CCN5CCCC5C4)c3n2)cc1 (configuration not stated)	59	97	59	38*	98
O=[N+]([O-])c1cnccc1Nc1cccc(F)c1	97	93	94	86	86
Cn1c(=O)n(C)c2cc([N+](=O)[O-])c(N3CCN(S(=O)(=O)c4ccccc4)CC3)cc21	61	x	55	x	x
SMILES	HCT116 bCat-KO	Fibroblast inh	HCT116 PTEN-null	H69AR growth 86K	HUVEC inhibit
O=C(CC(=O)c1ccccc1)Nc1cccnc1Cl	87	x	95	x	x
CC1=C(C#N)c2nc(N)c(C#N)c(C)c2/C1=C\c1ccccc1	x	8.1*	x	1.6*	13*
CCN1/C(=C/C=C/C=C/c2sc3ccccc3[n+]2CC)Sc2ccccc21	1.2*	x	1.7*	x	x
COc1cccc(-c2nc(CS(=O)(=O)CC(=O)Nc3cc(C)ccc3C)c(C)o2)c1	66	103	75	20*	95
COc1cc(CNc2cc(C)ccc2C)cc(OC)c1OC	82	92	83	62	89
O=c1c2ccccc2nc2c3ccccc3c(N3CCOCC3)nn12	x	95	x	77	96
O=C(N1CCOCC1)N1CCN(CC(O)COc2ccc3ccccc3c2)CC1 (configuration not stated)	90	94	79	94	86
CC1(C)Cc2c(C#N)c(N3CCN(C(=O)c4ccco4)CC3)nc(Cc3ccccc3)c2CO1	1.5*	79	1.0*	55	21*
Cn1c(C(=O)NCc2cccs2)cc2c(=O)n(C)c3ccccc3c21	103	81	101	40*	69
Cc1ccccc1NC(=O)c1ccc(Cl)c(NC(=O)c2ccncc2)c1	87	x	88	x	x
N#CC1(Cc2ccc(Cl)cc2)c2ccccc2C=CN1C(=O)c1ccccc1 (configuration not stated)	79	x	77	x	x
O=S(=O)(c1ccccc1)n1c(C(O)c2ccccn2)cc2ccccc21 (configuration not stated)	91	x	92	x	x
Cc1ccc2[nH]c(C)c(/C=N/Nc3nc4ccccc4s3)c2c1	1.6*	63	1.1*	4.6*	42
CCCN(CCC)CC(O)Cn1cc(/C=C/C(=O)c2cccs2)c2ccccc21 (configuration not stated)	1.2*	x	1.3*	x	x
COc1cc(CNCCc2c[nH]c3ccccc23)ccc1OCc1ccc(F)cc1	1.5*	x	2.0*	x	x
Cc1c(NC(=O)CN2C(=O)NC(C)(c3ccccc3)C2=O)c(=O)n(-c2ccccc2)n1C (configuration not stated)	98	x	93	x	x
Oc1cccc2ccc(/C=C/c3cccs3)nc12	6	14*	3.8*	12*	60
COc1cccc(NC(=S)N/N=C2/CCCCc3ccccc32)c1	72	x	72	x	x
CCOc1ccccc1NC(=O)Cn1nnc(C(=O)NCc2ccco2)c1N	10	55	12	26*	51
Cn1cnnc1SCC(=O)Nc1ccc2nc(SCc3ccccc3F)sc2c1	85	100	95	104	95
COc1ccc(-n2nc(C(=O)Nc3nc4ccc(OC)cc4s3)c3ccccc3c2=O)c(OC)c1	12	x	2.6*	x	x
O=C(O)CC(=O)Nc1cc(Cl)ccc1O	89	106	105	100	106
COc1cc(C(=O)Nc2ccncc2)cc(OC)c1OC	93	94	98	77	91
CCN(c1ccc(NC(=O)CN2C(=O)NC3(CCOc4ccccc43)C2=O)cc1)C(C)C (configuration not stated)	85	x	96	x	x

Source: PubChem BioAssay
